Test [1] has as its target Dual specificity tyrosine-phosphorylation-regulated kinase 1A (Homo sapiens) (UniProt Q13627). Nature of the test: Inhibition of N-terminal His-tagged human Dyrk1A (126 to 490 residues) expressed in Escherichia coli BL21 (DE3) cells at 1 uM using Woodtide as substrate assessed as remaining enzyme activity after 10 mins in presence of [gamma-32P]-ATP by microbeta scintillation counting method. Put shortly: (§1)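 Recombinant DYRK1A kinase assay with Woodtide as the peptide substrate and ATP at 100 μM. Each compound was tested at two concentrations, 1 μM and 10 μM. Results are given as the percentage of DYRK1A activity remaining relative to the uninhibited enzyme.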

Test [2] has the same target. As to the kind of experiment: Inhibition of N-terminal His-tagged human Dyrk1A (126 to 490 residues) expressed in Escherichia coli BL21 (DE3) cells at 10 uM using Woodtide as substrate assessed as remaining enzyme activity after 10 mins in presence of [gamma-32P]-ATP by microbeta scintillation counting method. In short, it runs like this:
as §1

`Nc1nc2ccc(-c3ccc(O)cc3)cc2n1-c1ccc(O)cc1`: the Activity in test [1] is 74%; in test [2], 43%.

On to `Oc1ccc(-c2cnc3nccc(-c4ccc(O)cc4)c3c2)cc1`, for which the Activity turned out to be 67% in test [1] and 30% in test [2].

Take `Oc1ccc(-c2ccc(-c3cc(-c4ccc(O)cc4)n[nH]3)nc2)cc1`: the Activity amounted to 110% in test [1] and 98% in test [2].

For `Oc1ccc(-c2cnc3[nH]cc(-c4ccc(O)cc4)c3c2)cc1`, the Activity in test [1] and in test [2] was 3.3% throughout.

Consider `CC(=O)Nc1nc2ccc(-c3ccc(O)cc3)cc2n1-c1ccc(O)cc1`, for which the Activity was 106% in test [1] and 107% in test [2].

For the molecule `O=C(Nc1ccc(O)cc1)c1cncc2nnc(-c3ccc(O)cc3)n12`, the Activity in test [1] and in test [2] was 99% each time.

On to `Oc1ccc(-c2nnc3cncc(OCCc4cccc(O)c4)n23)cc1`, for which the Activity in test [1] is 94%; in test [2], 91%.

`Oc1ccc(-c2nc[nH]c2-c2ccc(O)cc2)cc1`: the Activity was 100% in test [1] and 79% in test [2].

As to `Oc1ccc(-c2ccnc(-c3cc(-c4ccc(O)cc4)ccn3)c2)cc1`, the Activity in test [1] stood at 90%; in test [2], 83%.

For the molecule `Oc1ccc(CCOc2cncc3nnc(-c4ccc(O)cc4)n23)cc1`, the Activity is 94% in test [1] and 99% in test [2].

Regarding `Oc1ccc(-c2ccnc(-c3cc(-c4ccc(O)cc4)n[nH]3)c2)cc1`, the Activity stood at 64% in test [1] and 9% in test [2].

For the molecule `Oc1ccc2c(c1)CNc1cc(O)ccc1N2`, the Activity in test [1] is 104%; in test [2] it was 113%.

In the case of `O=C(Nc1cccc(O)c1)c1cncc2nnc(-c3ccc(O)cc3)n12`, the figures for the Activity in test [1] and in test [2] were 104% and 102%, respectively.

For the origin of these results see ChEMBL document CHEMBL4261638, “Synthesis and in vitro evaluation of diverse heterocyclic diphenolic compounds as inhibitors of DYRK1A” (Bioorg Med Chem, 2018).
